Experimental data collected from several papers.
Protocols differ between the studies behind these lines.
PRMT3: Protein arginine N-methyltransferase 3 (PRMT3, Homo sapiens, UniProt O60678)
LDHA: L-lactate dehydrogenase A chain (LDHA, Homo sapiens, UniProt P00338)
NTRK1: High affinity nerve growth factor receptor (NTRK1, Homo sapiens, UniProt P04629)
TDP1: Tyrosyl-DNA phosphodiesterase 1 (TDP1, Homo sapiens, UniProt Q9NUW8)
MAOA: Amine oxidase [flavin-containing] A (MAOA, Homo sapiens, UniProt P21397)
Rhomboid protease AarA: Rhomboid protease AarA (Providencia stuartii, UniProt P46116)
SLC22A6: Solute carrier family 22 member 6 (SLC22A6, Homo sapiens, UniProt Q4U2R8)
PTK2: Focal adhesion kinase 1 (PTK2, Homo sapiens, UniProt Q05397)
GSR: Glutathione reductase, mitochondrial (GSR, Homo sapiens, UniProt P00390)
PTPN1: Tyrosine-protein phosphatase non-receptor type 1 (PTPN1, Homo sapiens, UniProt P18031)
PDE7A: High affinity 3',5'-cyclic-AMP phosphodiesterase 7A (PDE7A, Homo sapiens, UniProt Q13946)
MAP3K7: Mitogen-activated protein kinase kinase kinase 7 (MAP3K7, Homo sapiens, UniProt O43318)

| SMILES | target | test | setting | IC50 [µM] |
| --- | --- | --- | --- | --- |
| CCOc1ccc2c(-c3cc(C)nc(Nc4cc(OC)cc(C(F)(F)F)c4)n3)cnn2n1 | Homeodomain-interacting protein kinase 3 (HIPK3, Homo sapiens, UniProt Q9H422) | enzyme activity, inhibitor |  | > 10 |
| Nc1ncnc2c1ncn2[C@@H]1O[C@H](CSCCNC(=O)Nc2ccc(F)cc2)[C@@H](O)[C@H]1O | PRMT3 | enzyme activity, inhibitor, fluorescence |  | 2 |
| O=c1cc(-c2ccc(O)c(O)c2)oc2cc(O[C@@H]3O[C@H](CO)[C@@H](O)[C@H](O)[C@H]3O)cc(O)c12 | LDHA | enzyme activity, inhibitor | pH 7.4 | 139 |
| C=CC(=O)Nc1cc(Nc2nccc(Nc3cc(Cl)c(F)cc3C(C)(C)O)n2)c(OC)cc1N1CC[C@@H](N(C)C)C1 | NTRK1 | enzyme activity, inhibitor | with preincubation | > 10 |
| O=c1oc2c(cc1O)oc(=O)c1cc(O)c(O)c(O)c12 | LDHA | enzyme activity, inhibitor | pH 7.4 | 104 |
| OC[C@H]1O[C@@H](n2cnc3c(NCCCc4ccccc4)ncnc32)[C@H](O)[C@@H]1O | PRMT3 | enzyme activity, inhibitor, fluorescence |  | > 100 |
| Cc1c(C)c2c(c(C)c1O)CCC(C)(COc1ccc(CC3SC(=O)NC3=O)cc1)O2 (centres unmarked) | Peroxisome proliferator-activated receptor delta (PPARD, Homo sapiens, UniProt Q03181) | enzyme activity, inhibitor |  | 46 |
| O=C(O)c1ccc(Nc2c(-c3ccc(S(=O)(=O)O)cc3)nc3ccccn23)cc1 | TDP1 | enzyme activity, inhibitor |  | > 100 |
| C[C@@H]1O[C@@H](O[C@@H]2[C@@H](O)[C@H](OCCc3ccc(O)c(O)c3)O[C@H](CO)[C@H]2OC(=O)/C=C/c2ccc(O)c(O)c2)[C@H](O)[C@H](O)[C@H]1O | LDHA | enzyme activity, inhibitor | pH 7.4 | > 500 |
| CCCCN1/C(=C/C=C(Br)/C=C/C2=[N+](CCCC)c3ccc(Br)cc3C2(C)C)C(C)(C)c2cc(Br)ccc21 | PRMT3 | enzyme activity, inhibitor, radiometric |  | 4.09 |
| COc1cc(/C=C/C(=O)N2CCC(Cc3ccccc3)CC2)ccc1OC1CCCCC1 | MAOA | enzyme activity, inhibitor, fluorescence |  | 63.9 |
| CN1CCN(c2ccc(Nc3ncc4cc(C#N)c(=O)n(C5CCCC5)c4n3)cc2)CC1 | Tyrosine-protein kinase Lyn (LYN, Homo sapiens, UniProt P07948) | enzyme activity, inhibitor |  | 0.0358 |
| O=c1oc(Cl)c(Cl)c2ccccc12 | Rhomboid protease AarA | enzyme activity, inhibitor, fluorescence |  | 10 |
| O=C(O)c1ccc(CN2C(=O)c3cccc(NC(=O)c4ccc(Cl)s4)c3C2=O)cc1 | LDHA | enzyme activity, inhibitor |  | 0.308 |
| Cc1cccc(Nc2ccccc2C(=O)O)c1C | SLC22A6 | transporter uptake, inhibitor |  | 1.08 |
| COc1cc2c(OC)nc3c4cc5c(cc4cc(OCCCN4CCCC4)c3c2cc1OC)OCO5 | TDP1 | enzyme activity, inhibitor, fluorescence |  | 4.8 |
| Nc1ncnc2c1ncn2[C@@H]1O[C@H](CSCCNC(=O)NCCc2ccccc2)[C@@H](O)[C@H]1O | PRMT3 | enzyme activity, inhibitor, fluorescence |  | > 100 |
| C[C@H]1Oc2cc(cnc2N)-c2c(nn(C)c2C#N)CN(C)C(=O)c2ccc(F)cc21 | PTK2 | enzyme activity, inhibitor, radiometric |  | 0.004 |
| O=c1cc(-c2ccc(O)cc2)oc2cc(O)c([C@@H]3O[C@H](CO)[C@@H](O)[C@H](O)[C@H]3O)c(O)c12 | MAOA | enzyme activity, inhibitor |  | 25.8 |

| SMILES | target | test | setting | IC50 [µM] |
| --- | --- | --- | --- | --- |
| Clc1ccc2c(c1)N(CCCN1CCN(CCCc3ccccc3)CC1)c1ccccc1S2 | GSR | enzyme activity, inhibitor, absorbance |  | > 100 |
| CC1=C[C@@]2(C[C@H](C)[C@H]3CC=C(CO)C(=O)[C@@H]3O2)OC1=O | PTPN1 | enzyme activity, inhibitor |  | 41.1 |
| CC[C@@H](C(=O)Nc1ccc(C(N)=O)c(F)c1)n1cc(OC)c(-c2cc(Cl)ccc2-n2cc(C(F)(F)F)nn2)cc1=O | Coagulation factor IX (F9, Homo sapiens, UniProt P00740) | enzyme activity, inhibitor |  | 2.2 |
| C#Cc1ccc(C(=O)C2=C(C)C(=O)c3ccccc3C2=O)cc1 | GSR | enzyme activity, inhibitor | pH 6.9 | 0.6 |
| CN(C)CCCN1c2ccccc2CCc2ccc(Cl)cc21 | GSR | enzyme activity, inhibitor, absorbance |  | > 100 |
| NC(=O)c1cnc2[nH]ccc2c1N[C@@H]1[C@@H]2CC3C[C@H]1C[C@@](O)(C3)C2 | SLC22A6 | transporter uptake, inhibitor, radiometric | 2 min | > 100 |
| CNC(=O)c1cc2c(Oc3ccc(NC(=O)C4(C(=O)Nc5ccc(F)cc5)CC4)cc3)ccnc2cc1OC | Homeodomain-interacting protein kinase 4 (HIPK4, Homo sapiens, UniProt Q8NE63) | enzyme activity, inhibitor, radiometric |  | 0.003 |
| CCS(=O)(=O)N1CC(CC#N)(n2cc(-c3ncnc4[nH]ccc34)cn2)C1 | SLC22A6 | transporter uptake, inhibitor |  | > 100 |
| CC1(C)C(/C=C/C=C2/N(CCCc3ccccc3)c3ccc(Cl)cc3C2(C)C)=[N+](CCCc2ccccc2)c2ccc(Cl)cc21 | PRMT3 | enzyme activity, inhibitor, radiometric |  | 1.03 |
| CC(C)(C)OC(=O)N1CCN(C(=O)C(=O)CC(=O)c2cccc(N(Cc3ccccc3)Cc3ccccc3)c2)CC1 | PTPN1 | enzyme activity, inhibitor, absorbance | pH 7 | 9.2 |
| Cc1cnc(-c2ccc(-c3ccc(NC(=O)Nc4c(F)cc(F)cc4F)cc3F)c3c2C(=O)NC3)[nH]1 | NTRK1 | enzyme activity, inhibitor |  | 0.0148 |
| CC[C@@H](C)[C@@H](NC(=O)[C@@H](CCC(N)=O)NC(=O)[C@H](NC(C)=O)C(C)C)C(=O)N[C@@H](C(=O)N[C@H](Cc1ccc(O)cc1)C(=O)N[C@H](CCCCN)C(N)=O)C(C)C | Insulin (INS, Homo sapiens, UniProt P01308) | enzyme activity, inhibitor | pH 7.4 | ~75 |
| COc1oc(=O)c2cc(N)ccc2c1Cl | Rhomboid protease AarA | enzyme activity, inhibitor, fluorescence |  | 71 |
| COc1cc2c(OC)nc3c4cc5c(cc4cc(OCCCN(C)C)c3c2cc1OC)OCO5 | TDP1 | enzyme activity, inhibitor, fluorescence |  | 1.7 |
| CCCCN1/C(=C/C=C/c2sc3ccc(Br)cc3[n+]2CCCC)Sc2ccc(Br)cc21 | PRMT3 | enzyme activity, inhibitor, radiometric |  | 3.17 |
| CCn1ncc2c1-c1cnc(N)c(c1)O[C@H](C)c1cc(F)ccc1-c1nn(C)nc1C2 | PTK2 | enzyme activity, inhibitor, radiometric |  | 0.011 |
| Fc1ccc(CN(CC(F)(F)F)C2CCN(CCCc3c[nH]c4ccc(Cn5cncn5)cc34)CC2)cc1 | Voltage-dependent T-type calcium channel subunit alpha-1I (CACNA1I, Homo sapiens, UniProt Q9P0X4) | ion current, patch clamp |  | 0.0007 |
| COc1cc(C[C@H]2C(=O)OC[C@@H]2Cc2ccc(OC)c(OC)c2)ccc1O | Cone cGMP-specific 3',5'-cyclic phosphodiesterase subunit alpha' (PDE6C, Homo sapiens, UniProt P51160) | enzyme activity, inhibitor |  | > 20 |
| O=C1NC(=O)/C(=C/c2ccc(OCCNc3nc4c(cnn4C4CCCC4)c(=O)[nH]3)c(F)c2)S1 | PDE7A | enzyme activity, inhibitor |  | 0.027 |

| SMILES | target | test | setting | IC50 [µM] |
| --- | --- | --- | --- | --- |
| Nc1ncnc2c1ncn2[C@@H]1O[C@H](CSCCNC(=O)Nc2ccccc2)[C@@H](O)[C@H]1O | PRMT3 | enzyme activity, inhibitor, fluorescence |  | 1.9 |
| CCN(CC)CCCOc1cc2cc3c(cc2c2nc(OC)c4cc(OC)c(OC)cc4c12)OCO3 | TDP1 | enzyme activity, inhibitor, fluorescence |  | 5.4 |
| CC1=C[C@@]2(C[C@H](C)[C@H]3CC=C(C)C(=O)[C@@H]3O2)OC1=O | PTPN1 | enzyme activity, inhibitor |  | > 500 |
| Nc1ncnc2c1ncn2[C@@H]1O[C@H](CSCCNC(=O)Nc2ccc(Cl)cc2)[C@@H](O)[C@H]1O | PRMT3 | enzyme activity, inhibitor, fluorescence |  | 22 |
| Cc1ccc(NC(=O)c2ccc(C)c(C(F)(F)F)c2)cc1C#Cc1nn(C2CCC(O)CC2)c2ncnc(N)c12 (centres unmarked) | NTRK1 | enzyme activity, inhibitor, radiometric |  | > 10 |
| Nc1ncnc2c1ncn2[C@@H]1O[C@H](CSCCNC(=O)NCc2ccccc2)[C@@H](O)[C@H]1O | PRMT3 | enzyme activity, inhibitor, fluorescence |  | 0.52 |
| COc1cc2c(OC)nc3c4cc5c(cc4cc(OCCCN4CCC(N6CCCCC6)CC4)c3c2cc1OC)OCO5 | TDP1 | enzyme activity, inhibitor |  | 11 |
| N#Cc1ccc(COc2cccc(C3CCN(Cc4nc5ccc(C(=O)O)cc5n4C[C@@H]4CCO4)CC3)n2)c(F)c1 | Glucagon-like peptide 2 receptor (GLP2R, Homo sapiens, UniProt O95838) | cAMP, antagonist |  | 3.6 |
| CC(C)(C)n1nc(-c2cnc3cc(OC4CC4)ccc3c2)c(C(N)=O)c1N | Receptor-interacting serine/threonine-protein kinase 2 (RIPK2, Homo sapiens, UniProt O43353) | cell-free assay |  | 1.71 |
| CSc1ccc(/C=C2/C(C)=C(CC(=O)O)c3cc(F)ccc32)cc1 | PDE7A | enzyme activity, inhibitor |  | > 100 |
| NS(=O)(=O)c1cccc(Cc2c(-c3ccc(F)c(F)c3)[nH]n(-c3nc(C(=O)O)cs3)c2=O)c1 | LDHA | enzyme activity, inhibitor |  | > 50 |
| C[C@@H]1C[C@H]2O[C@@H]2/C=C\C=C\C(=O)Cc2c(Cl)c(O)cc(O)c2C(=O)O1 | MAP3K7 | enzyme activity, inhibitor, ATP luminescence |  | > 10 |
| O=C1C[C@@H](c2cc(O)cc(O)c2)Oc2cc(O)ccc21 | MAOA | enzyme activity, inhibitor |  | 13.6 |
| Nc1ncnc2c1ncn2[C@@H]1O[C@H](COP(=O)(O)OP(=O)(O)O)[C@@H](O)[C@H]1O | Nucleotide-binding oligomerization domain-containing protein 1 (NOD1, Homo sapiens, UniProt Q9Y239) | ligand displacement, FP |  | 0.19 |
| O=C(O)CCc1nc(-c2ccccc2)c(-c2ccccc2)o1 | SLC22A6 | transporter uptake, inhibitor |  | 0.891 |
| Nc1ncnc2c1ncn2[C@@H]1O[C@H](CSCCCNC(=O)NCc2ccccc2)[C@@H](O)[C@H]1O | PRMT3 | enzyme activity, inhibitor, fluorescence |  | 70 |
| C[C@@H]1C[C@H]2O[C@@H]2CC/C=C/C(=O)Cc2cc(O)cc(O)c2C(=O)O1 | MAP3K7 | enzyme activity, inhibitor, ATP luminescence |  | > 10 |
| O=c1cc(-c2ccc(O)cc2)oc2c([C@@H]3O[C@H](CO)[C@@H](O)[C@H](O)[C@H]3O)c(O)c([C@@H]3O[C@H](CO)[C@@H](O)[C@H](O)[C@H]3O)c(O)c12 | MAOA | enzyme activity, inhibitor |  | 50.2 |
